Source: PubChem
PRMT1 FP inh = inhibitors of human PRMT1; recombinant PRMT1, activity-based probe fluorescence polarization; AID 652257; Q99873; 370,000 tested, 1.3% active; inhibition, % at 2.79 µM;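 active = inhibition above about 21% made by adding two undisclosed values, limit read from the data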
DAGLB inhibitor = diacylglycerol lipase beta (human) inhibition. Q8NCG7. HEK293T DAGLB membrane lysate, EnzChek fluorogenic substrate. inhibition, % at 5.17 µM. 340,000 tested, 0.059% active; in the data active = inhibition above about 34%;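 note: 0% = enzyme with vehicle and 100% = wells lacking enzyme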
ABHD4 inh = inhibits mouse alpha/beta hydrolase domain 4; purified mABHD4, FP-Rh probe fluorescence polarization; Q8VD66; 370,000 tested, 0.54% active; inhibition, % at 8.92 µM;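 active = inhibition exceeding the mean over every tested compound plus 3 SD, cut at about 30% in these data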;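 note: 0% = plate median of compound wells and 100% = S159A mutant with DMSO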
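assay system = mABHD4 protein | compound dosing = single nominal dose of 8.92 µM, 0.89% DMSO final | read-out basis = percent inhibition of probe binding, normalized to plate controls | schedule = Enzyme–compound pre-incubation 45 min, then probe 60 min, both 25 °C | detection = fluorescence polarization, excitation 525 nm, emission 598 nm, BODIPY TMR filters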
LEDGF integ inh = blocks HIV-1 LEDGF/p75-dependent DNA integration | AID 743269 | 370,000 tested, 0.64% active | inhibition, % at 3.7 µM | TR-FRET IN-LEDGF/p75 DNA integration, Eu/Cy5;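 active = inhibition above the screen-wide mean plus 3 SD, cut at about 13% in these data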;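 note: signal is the Cy5 over europium emission ratio at 671 and 618 nm; 0% = plate median of compound wells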
rCAG binder = molecules binding r(CAG) RNA repeats; r(CAG) RNA repeat, TO-PRO-1 dye displacement fluorescence; inhibition, % at 3 µM; 370,000 tested, 1.3% active;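 active = inhibition above the plate cutoff, the mean of all test compounds on that plate plus 3 SD, cut at about 35% in these data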;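 note: 0% = DMSO alone and 100% = 100 µM mitoxantrone as full dye displacement; higher means more dye released from RNA so lower well fluorescence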
HTRA1 inh = inhibitors of human serine peptidase HTRA1 | recombinant HTRA1, FP-rhodamine activity-based probe, fluorescence polarization | Q92743 | AID 504803 | inhibition, % at 5.96 µM | 340,000 tested, 0.5% active; in the data active = inhibition above about 36%;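 note: 0% = enzyme with DMSO and 100% = wells lacking enzyme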
Target sequence (Q92743 whole entry, looked up): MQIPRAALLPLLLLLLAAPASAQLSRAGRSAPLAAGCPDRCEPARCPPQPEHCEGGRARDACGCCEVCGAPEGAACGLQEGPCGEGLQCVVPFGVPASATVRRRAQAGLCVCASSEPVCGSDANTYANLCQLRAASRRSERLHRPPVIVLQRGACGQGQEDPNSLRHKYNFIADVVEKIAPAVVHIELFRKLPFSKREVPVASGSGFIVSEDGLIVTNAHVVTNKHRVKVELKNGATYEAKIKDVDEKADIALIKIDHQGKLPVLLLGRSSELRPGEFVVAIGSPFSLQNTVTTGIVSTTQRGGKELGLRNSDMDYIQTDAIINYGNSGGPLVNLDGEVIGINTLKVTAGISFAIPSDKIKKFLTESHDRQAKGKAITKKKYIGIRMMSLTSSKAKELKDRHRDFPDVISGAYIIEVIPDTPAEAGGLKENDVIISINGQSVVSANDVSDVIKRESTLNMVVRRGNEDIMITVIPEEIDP
rCAG bind conf = r(CAG) RNA repeat binding, confirmation | shares compounds with rCAG binder | TO-PRO-1 dye displacement fluorescence | inhibition, % at 3 µM | 4,300 tested, 70% active;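 active = inhibition above a per-plate cutoff, the mean inhibition of sample wells plus 3 SD, cut at about 35% in these data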;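 note: loss of TO-PRO-1 fluorescence as compound displaces dye from 1x1 AA loop RNA; 0% = DMSO only wells and 100% = 100 µM mitoxantrone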
DNA CAG counter = disrupts DNA CAG TO-PRO-1 complex, flagging rCAG hits; AID 652068; d(CAG) DNA oligo TO-PRO-1 dye displacement, fluorescence; 4,300 tested, 94% active; inhibition, % at 3 µM; shares compounds with rCAG binder;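 active = inhibition above its plate's cutoff, the mean test-well inhibition plus 3 SD, cut at about 4.8% in these data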;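 note: 0% = DNA dye mix with DMSO and 100% = 100 µM mitoxantrone; hits displace the dye from DNA and so lower well fluorescence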
* hit, by the source's call; · = no result given. Shown are actives, neighbours in structure and some others; about 3.2% of the full set was active somewhere.

SMILES	PRMT1 FP inh	DAGLB inhibitor	ABHD4 inh	LEDGF integ inh	rCAG binder	HTRA1 inh	rCAG bind conf	DNA CAG counter
CCc1nnc(NS(=O)(=O)c2ccc(NC(=O)c3cc(Cl)ccc3[N+](=O)[O-])cc2)s1	-5	7	1	9	45*	-6	25	5.9*
CC(C)c1ccc(OCC(=O)Nc2cccc(C(=O)Nc3ccccc3C(=O)O)c2)cc1	1	9	-68	0	82*	-119	88*	63*
COC(=O)c1cc(OC)c(OC)cc1NC(=S)Nc1cc(Cl)ccc1OC	-4	-1	-3	-1	2	-6	·	·
CCCCC(=O)Nc1ccc(NC(=S)NC(=O)c2cccs2)cc1OC	-2	-3	-8	0	1	-5	·	·
Cc1ccc(C(=O)N/N=C(/CC(=O)c2cccs2)C(F)(F)F)cc1	2	15	-21	-1	45*	10	32	7.6*
CCN1CCN(C(=O)c2ccc(OCC(=O)Nc3ccc(F)cc3)c(OC)c2)CC1	1	-2	2	-1	-6	0	·	·
Fc1cccc(Cc2c(-c3ccc(Cl)cc3)nc3ccc(Br)cn23)c1	7	·	-64	4	49*	·	14	4.6*
NN=C1c2ccccc2C(=O)C1C(=O)C(c1ccccc1)c1ccccc1 (stereo unspecified)	3	-11	-109	4	45*	-40	44*	28*
COC(=O)c1cc(=O)nc(NN=C2c3ccccc3-c3ccccc32)s1	1	·	3	3	38*	·	94*	77*
O=C(O)CCCC(=O)NNc1ncnc2ccccc12	-2	2	5	-1	3	-1	·	·
CN1C(=O)/C(=C/c2ccc3c(c2)OCO3)N=C1c1ccccc1	1	-3	-4	-1	0	2	·	·
CC(CCc1ccccc1)NC(=O)COC(=O)c1cc(NS(=O)(=O)c2ccc(Cl)c([N+](=O)[O-])c2)ccc1O (stereo unspecified)	3	5	-26	5	46*	-28	43*	12*
COc1ccc(C=NCCC2(O)CC(C)N(C)CC2C)cc1 (stereo unspecified)	1	-1	1	1	-2	3	·	·
COc1cc(C(=O)NNC(=O)COc2ccc(C)cc2)ccc1OCC(=O)N1CCOCC1	0	-1	7	2	-2	-5	·	·
COc1ccc(-c2nc3ccc(Br)cn3c2Cc2cccc(F)c2)cc1OC	5	·	8	4	15	·	·	·
Cc1nc2nc(C)c(NS(=O)(=O)c3ccc(C4CCCCC4)cc3)c(=O)n2[nH]1	3	3	-5	-1	38*	-1	40*	9.5*
Cc1ccc2nc(-c3ccc(Cl)cc3)c(Cc3cccc(F)c3)n2c1	1	·	-10	-1	5	·	·	·
COc1ccc(/C=N/Nc2nc(N3CCCC3)nc(N3CCCC3)n2)c(OC)c1OC	2	-3	5	-2	-2	-10	·	·
CCc1nnc(NS(=O)(=O)c2ccc(NC(=O)c3cccc4ccccc34)cc2)s1	0	6	-26	2	64*	-24	44*	16*
CCOC(=O)c1c(NC(=O)c2cccc([N+](=O)[O-])c2C(=O)O)sc2c1CCCC2	-4	4	-2	5	31	-3	·	·
CCOC(=O)c1c(NC(=O)c2c(C(=O)O)cccc2[N+](=O)[O-])sc2c1CCCC2	6	5	-5	7	47*	-1	34	10.0*
COc1cc(OC)c2c(O)c3c(=O)cc(C)oc3c(-c3c(OC)cc4cc5c(c(O)c4c3O)C(=O)CC(C)(O)O5)c2c1 (stereo unspecified)	-4	·	-12	2	44*	·	41*	22*
O=C(COc1ccccc1[N+](=O)[O-])Nc1cccc(C(=O)Nc2ccccc2C(=O)O)c1	6	6	-4	-4	69*	-20	80*	45*
c1cncc(-c2cnc3ccccc3c2)c1	-1	2	-7	-2	0	-3	·	·
O=C(c1cc2ccccc2cc1O)N1CCN(c2ccc([N+](=O)[O-])cc2)CC1	2	2	2	2	20	-16	·	·
